Assays:
Type in all cases: functional
[1] = tested on: Escherichia coli; assay: Maximal displacement of dansyl-PMBN from Escherichia coli LPS
Outline: (§1)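 Fluorescence displacement assay. E. coli LPS (3 µg/mL, ~2 × 10^-7 M) in 5 mM HEPES pH 7.2 was pre-equilibrated with dansyl-PMBN (0.55 µM). Peptide was added stepwise at 5-min intervals from 1 × 10^-5 to 1 × 10^-3 M stocks. Fluorescence read at excitation 340 nm and emission 485 nm after each addition. Percent inhibition was plotted against concentration to give maximal and 50% displacement. 2-3 repeats.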

[2] = tested on: Escherichia coli; assay: Inhibitory concentration required to displace dansyl-PMBN (0.55 uM) from maximal specific binding to Escherichia coli LPS; outline: as §1
[3] = tested on: Escherichia coli; assay: Relative sensitizing activity against Escherichia coli was determined as a percent of pPMBN (50 ug/mL) as a control
Outline: (§2)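 Clinical isolates at 1 × 10^5 CFU per well, in ISB with a 2-fold serial dilution (1000-0.5 µg/mL) of novobiocin. Peptide added at 50 µg/mL final. Incubated 20 h at 37 °C and read by visible growth. Sensitizing activity is the fold drop in novobiocin MIC with versus without peptide, expressed as percent of that given by 50 µg/mL pPMBN.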

[4] = tested on: Klebsiella pneumoniae; assay: Relative sensitizing activity against Klebsiella pneumoniae was determined as a percent of pPMBN (50 ug/mL) as a control; outline: as §2

| Compound | Imax [1] | Activity [3] | Activity [4] | other results |
| --- | --- | --- | --- | --- |
| CC(C)C[C@H]1NC(=O)[C@@H](Cc2ccccc2)NC(=O)[C@@H](CCN)NC(=O)[C@H](NC(=O)[C@H](CCN)NC(=O)[C@@H](N)[C@@H](C)O)CCNC(=O)[C@H]([C@@H](C)O)NC(=O)[C@@H](CCCCN)NC(=O)[C@H](CCCCN)NC1=O | 62% | – | – | – |
| CC(C)C[C@@H]1NC(=O)[C@@H](Cc2ccccc2)NC(=O)[C@H](CCCCN)NC(=O)[C@@H](NC(=O)[C@H](CCCCN)NC(=O)[C@@H](N)[C@@H](C)O)CCCCNC(=O)[C@H]([C@@H](C)O)NC(=O)[C@H](CCCCN)NC(=O)[C@H](CCCCN)NC1=O [listing 1 of 2 here] | – | – | – | IC50 ([2]; Escherichia coli): 35 µM |
| CC(C)C[C@@H]1NC(=O)[C@@H](Cc2ccccc2)NC(=O)[C@H](CCN=C(N)N)NC(=O)[C@@H](NC(=O)[C@H](CCN=C(N)N)NC(=O)[C@@H](N)[C@@H](C)O)CCNC(=O)[C@H]([C@@H](C)O)NC(=O)[C@H](CCN=C(N)N)NC(=O)[C@H](CCN=C(N)N)NC1=O [listing 1 of 2 here] | – | – | – | IC50 ([2]; Escherichia coli): 3.8 µM |
| CC(C)C[C@@H]1NC(=O)[C@@H](Cc2ccccc2)NC(=O)[C@H](CCN)NC(=O)[C@@H](NC(=O)[C@H](CCN)NC(=O)[C@@H](N)[C@@H](C)O)CCNC(=O)[C@H]([C@@H](C)O)NC(=O)[C@H](CCN)NC(=O)[C@H](CCN)NC1=O (stereo in doubt; form 2) [listing 1 of 2 here] | – | 96% | 93% | – |
| CC(C)C[C@@H]1NC(=O)[C@@H](Cc2ccccc2)NC(=O)[C@H](CCN)NC(=O)[C@@H](NC(=O)[C@H](CCN)NC(=O)[C@@H](N)[C@@H](C)O)CCNC(=O)[C@H]([C@@H](C)O)NC(=O)[C@H](CCCCN)NC(=O)[C@H](CCCCN)NC1=O [listing 1 of 2 here] | – | – | – | IC50 ([2]; Escherichia coli): 12 µM |
| CC(C)C[C@@H]1NC(=O)[C@@H](Cc2ccccc2)NC(=O)[C@H](CCN)NC(=O)[C@@H](NC(=O)[C@H](CCN)NC(=O)[C@@H](N)[C@@H](C)O)CCCCNC(=O)[C@H]([C@@H](C)O)NC(=O)[C@H](CCN)NC(=O)[C@H](CCN)NC1=O | – | 17% | 18% | – |
| CC(C)C[C@H]1NC(=O)[C@@H](Cc2ccccc2)NC(=O)[C@@H](CCN)NC(=O)[C@H](NC(=O)[C@H](CCN)NC(=O)[C@@H](N)[C@@H](C)O)CCNC(=O)[C@H]([C@@H](C)O)NC(=O)[C@@H](CCN)NC(=O)[C@H](CCN)NC1=O (stereo in doubt; form 2) | 80% | – | – | – |
| CC(C)C[C@@H]1NC(=O)[C@@H](Cc2ccccc2)NC(=O)[C@H](CCN)NC(=O)[C@@H](NC(=O)[C@H](CCN)NC(=O)[C@@H](N)[C@@H](C)O)CCNC(=O)[C@H]([C@@H](C)O)NC(=O)[C@H](CCN)NC(=O)[C@H](CCN)NC1=O (stereo in doubt; form 2) [listing 2 of 2 here] | – | – | – | IC50 [2]: 3 µM |
| CC(C)C[C@H]1NC(=O)[C@@H](Cc2ccccc2)NC(=O)[C@@H](CCCN)NC(=O)[C@H](NC(=O)[C@H](CCCN)NC(=O)[C@@H](N)[C@@H](C)O)CCCNC(=O)[C@H]([C@@H](C)O)NC(=O)[C@@H](CCCN)NC(=O)[C@H](CCCN)NC1=O | 62% | – | – | – |
| CC(C)C[C@@H]1NC(=O)[C@@H](Cc2ccccc2)NC(=O)[C@H](CCCN)NC(=O)[C@@H](NC(=O)[C@H](CCCN)NC(=O)[C@@H](N)[C@@H](C)O)CCCNC(=O)[C@H]([C@@H](C)O)NC(=O)[C@H](CCCN)NC(=O)[C@H](CCCN)NC1=O [listing 1 of 2 here] | – | 2% | 6% | – |
| CC(C)C[C@H]1NC(=O)[C@@H](Cc2ccccc2)NC(=O)[C@@H](NC(=O)[C@H](CCN)NC(=O)[C@H](CCN)NC(=O)[C@@H](N)[C@@H](C)O)CCNC(=O)[C@H]([C@@H](C)O)NC(=O)[C@@H](CCN)NC(=O)[C@H](CCN)NC1=O | 45% | – | – | – |
| CC(C)C[C@@H]1NC(=O)[C@@H](Cc2ccccc2)NC(=O)[C@H](CCCCN)NC(=O)[C@@H](NC(=O)[C@H](CCCCN)NC(=O)[C@@H](N)[C@@H](C)O)CCNC(=O)[C@H]([C@@H](C)O)NC(=O)[C@H](CCN)NC(=O)[C@H](CCN)NC1=O [listing 1 of 2 here] | – | – | – | IC50 ([2]; Escherichia coli): 14 µM |
| CC(C)C[C@@H]1NC(=O)[C@@H](Cc2ccccc2)NC(=O)[C@H](CCCN)NC(=O)[C@@H](NC(=O)[C@H](CCCN)NC(=O)[C@@H](N)[C@@H](C)O)CCCNC(=O)[C@H]([C@@H](C)O)NC(=O)[C@H](CCCN)NC(=O)[C@H](CCCN)NC1=O [listing 2 of 2 here] | – | – | – | IC50 ([2]; Escherichia coli): 25 µM |
| POLYMYXIN B | 100% | – | – | – |
| CC(C)C[C@H]1NC(=O)[C@@H](Cc2ccccc2)NC(=O)[C@@H](CCN)NC(=O)[C@H](NC(=O)[C@H](CCN)NC(=O)[C@@H](N)[C@@H](C)O)CCNC(=O)[C@H]([C@@H](C)O)NC(=O)[C@@H](CCN)NC(=O)[C@H](CCN)NC1=O (stereo in doubt; form 1) | 80% | – | – | – |
| CC(C)C[C@@H]1NC(=O)[C@@H](Cc2ccccc2)NC(=O)[C@H](CCN)NC(=O)[C@@H](NC(=O)[C@H](CCN)NC(=O)[C@@H](N)[C@@H](C)O)CCNC(=O)[C@H]([C@@H](C)O)NC(=O)[C@H](CCCCN)NC(=O)[C@H](CCCCN)NC1=O [listing 2 of 2 here] | – | 40% | 26% | – |

| Compound | Imax [1] | Activity [3] | Activity [4] | other results |
| --- | --- | --- | --- | --- |
| CC(C)C[C@@H]1NC(=O)[C@@H](Cc2ccccc2)NC(=O)[C@@H](NC(=O)[C@H](CCN)NC(=O)[C@H](CCN)NC(=O)[C@@H](N)[C@@H](C)O)CCNC(=O)[C@H]([C@@H](C)O)NC(=O)[C@H](CCN)NC(=O)[C@H](CCN)NC1=O | – | 4% | 5% | – |
| CC(C)C[C@@H]1NC(=O)[C@@H](Cc2ccccc2)NC(=O)[C@H](CCCCN)NC(=O)[C@@H](NC(=O)[C@H](CCCCN)NC(=O)[C@@H](N)[C@@H](C)O)CCNC(=O)[C@H]([C@@H](C)O)NC(=O)[C@H](CCCCN)NC(=O)[C@H](CCCCN)NC1=O | – | 5% | 3% | – |
| CC(C)C[C@H]1NC(=O)[C@@H](Cc2ccccc2)NC(=O)[C@@H](CCN)NC(=O)[C@H](CCN)NC(=O)[C@@H](NC(=O)[C@@H](N)[C@@H](C)O)CCNC(=O)[C@H]([C@@H](C)O)NC(=O)[C@@H](CCN)NC(=O)[C@H](CCN)NC1=O | 60% | – | – | – |
| CC(C)C[C@H]1NC(=O)[C@@H](Cc2ccccc2)NC(=O)[C@@H](CCCCN)NC(=O)[C@H](NC(=O)[C@H](CCCCN)NC(=O)[C@@H](N)[C@@H](C)O)CCNC(=O)[C@H]([C@@H](C)O)NC(=O)[C@@H](CCCCN)NC(=O)[C@H](CCCCN)NC1=O | 45% | – | – | – |
| CC(C)C[C@@H]1NC(=O)[C@@H](Cc2ccccc2)NC(=O)[C@H](CCCCN)NC(=O)[C@@H](NC(=O)[C@H](CCCCN)NC(=O)[C@@H](N)[C@@H](C)O)CCNC(=O)[C@H]([C@@H](C)O)NC(=O)[C@H](CCN)NC(=O)[C@H](CCN)NC1=O [listing 2 of 2 here] | – | 9% | 13% | – |
| CC(C)C[C@H]1NC(=O)[C@H](Cc2ccccc2)NC(=O)[C@@H](CCN)NC(=O)[C@H](NC(=O)[C@H](CCN)NC(=O)[C@@H](N)[C@@H](C)O)CCNC(=O)[C@H]([C@@H](C)O)NC(=O)[C@@H](CCN)NC(=O)[C@H](CCN)NC1=O | 64% | – | – | – |
| CC(C)C[C@@H]1NC(=O)[C@@H](Cc2ccccc2)NC(=O)[C@H](CCCCN)NC(=O)[C@@H](NC(=O)[C@H](CCCCN)NC(=O)[C@@H](N)[C@@H](C)O)CCCCNC(=O)[C@H]([C@@H](C)O)NC(=O)[C@H](CCCCN)NC(=O)[C@H](CCCCN)NC1=O [listing 2 of 2 here] | – | 4% | 3% | – |
| CC(C)C[C@@H]1NC(=O)[C@H](Cc2ccccc2)NC(=O)[C@H](CCN)NC(=O)[C@@H](NC(=O)[C@H](CCN)NC(=O)[C@@H](N)[C@@H](C)O)CCNC(=O)[C@H]([C@@H](C)O)NC(=O)[C@H](CCN)NC(=O)[C@H](CCN)NC1=O | – | 5% | 9% | – |
| CC(C)C[C@H]1NC(=O)[C@H](Cc2ccccc2)NC(=O)[C@@H](CCN=C(N)N)NC(=O)[C@H](NC(=O)[C@H](CCN=C(N)N)NC(=O)[C@@H](N)[C@@H](C)O)CCNC(=O)[C@H]([C@@H](C)O)NC(=O)[C@@H](CCN=C(N)N)NC(=O)[C@H](CCN=C(N)N)NC1=O | 80% | – | – | – |
| CC(C)C[C@@H]1NC(=O)[C@@H](Cc2ccccc2)NC(=O)[C@H](CCN)NC(=O)[C@H](CCN)NC(=O)[C@@H](NC(=O)[C@@H](N)[C@@H](C)O)CCNC(=O)[C@H]([C@@H](C)O)NC(=O)[C@H](CCN)NC(=O)[C@H](CCN)NC1=O | – | 7% | 5% | – |
| CC(C)C[C@@H]1NC(=O)[C@@H](Cc2ccccc2)NC(=O)[C@H](CN)NC(=O)[C@@H](NC(=O)[C@H](CN)NC(=O)[C@@H](N)[C@@H](C)O)CNC(=O)[C@H]([C@@H](C)O)NC(=O)[C@H](CN)NC(=O)[C@H](CN)NC1=O | – | 11% | 5% | – |
| CC(C)C[C@H]1NC(=O)[C@@H](Cc2ccccc2)NC(=O)[C@@H](CCCCN)NC(=O)[C@H](NC(=O)[C@H](CCCCN)NC(=O)[C@@H](N)[C@@H](C)O)CCNC(=O)[C@H]([C@@H](C)O)NC(=O)[C@@H](CCN)NC(=O)[C@H](CCN)NC1=O | 64% | – | – | – |
| CC(C)C[C@H]1NC(=O)[C@@H](Cc2ccccc2)NC(=O)[C@@H](CCCCN)NC(=O)[C@H](NC(=O)[C@H](CCCCN)NC(=O)[C@@H](N)[C@@H](C)O)CCCCNC(=O)[C@H]([C@@H](C)O)NC(=O)[C@@H](CCCCN)NC(=O)[C@H](CCCCN)NC1=O | 60% | – | – | – |
| CC(C)C[C@@H]1NC(=O)[C@@H](Cc2ccccc2)NC(=O)[C@H](CCN=C(N)N)NC(=O)[C@@H](NC(=O)[C@H](CCN=C(N)N)NC(=O)[C@@H](N)[C@@H](C)O)CCNC(=O)[C@H]([C@@H](C)O)NC(=O)[C@H](CCN=C(N)N)NC(=O)[C@H](CCN=C(N)N)NC1=O [listing 2 of 2 here] | – | 25% | 25% | – |
| CC(C)C[C@H]1NC(=O)[C@@H](Cc2ccccc2)NC(=O)[C@@H](CN)NC(=O)[C@H](NC(=O)[C@H](CN)NC(=O)[C@@H](N)[C@@H](C)O)CNC(=O)[C@H]([C@@H](C)O)NC(=O)[C@@H](CN)NC(=O)[C@H](CN)NC1=O | 64% | – | – | – |
| CC(C)C[C@H]1NC(=O)[C@@H](Cc2ccccc2)NC(=O)[C@@H](CCN)NC(=O)[C@H](NC(=O)[C@H](CCN)NC(=O)[C@@H](N)[C@@H](C)O)CCCCNC(=O)[C@H]([C@@H](C)O)NC(=O)[C@@H](CCN)NC(=O)[C@H](CCN)NC1=O | 60% | – | – | – |
